Results reported in ChEMBL document CHEMBL1221233, “4''-O-(omega-Quinolylamino-alkylamino)propionyl derivatives of selected macrolides with the activity against the key erythromycin resistant respiratory pathogens” (2010).
≈ marks a conversion by molar mass, not a printed value.

Columns and labels:
Type in all cases: functional
Haemophilus influenzae = assay: Antibacterial activity against Haemophilus influenzae ATCC 49247 by broth microdilution method
How it was run: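 MIC by broth microdilution following CLSI guidelines, expressed in units of lg/mL. Twofold dilutions prepared in 96-well plates. H. influenzae grown on Mueller-Hinton chocolate agar before testing.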

Streptococcus pyogenes [1] = assay: Antibacterial activity against efflux-mediated macrolide-resistance Streptococcus pyogenes 2 Finland by broth microdilution method
How it was run: (§1)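 MIC by CLSI broth microdilution. In the streptococcal medium, 5% horse serum replaced lysed blood. Compounds were tested as two-fold serial dilutions. Strains were first grown on Columbia agar with 5% sheep blood. The MIC was read as the lowest concentration inhibiting growth.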

Staphylococcus aureus [2] = assay: Antibacterial activity against inducible resistance to macrolide, licosamide and streptogramin Staphylococcus aureus 90256 by broth microdilution method
How it was run: (§2)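 Staphylococci were grown on Mueller-Hinton agar and then tested by CLSI-guideline broth microdilution against two-fold serial dilutions of compound. The result was recorded as the minimum inhibitory concentration.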

Staphylococcus aureus [3] = assay: Antibacterial activity against efflux-mediated macrolide-resistance Staphylococcus aureus PK1 by broth microdilution method; how it was run: as §2
Streptococcus pneumoniae [4] = assay: Antibacterial activity against constitutive MLS resistance Streptococcus pneumoniae 58 by broth microdilution method; how it was run: as §1
Streptococcus pneumoniae [5] = assay: Antibacterial activity against inducible resistance to macrolide and constitutive resistance to lincosamide Streptococcus pneumoniae 134 GR M by broth microdilution method; how it was run: as §1
Streptococcus pyogenes [6] = assay: Antibacterial activity against constitutive MLS resistance sStreptococcus pyogenes 166 GR-Micro by broth microdilution method; how it was run: as §1
Streptococcus pneumoniae [7] = assay: Antibacterial activity against efflux-mediated macrolide-resistance Streptococcus pneumoniae Ci137 by broth microdilution method; how it was run: as §1

Compound	MIC (Haemophilus influenzae) [µg/mL]	MIC (Streptococcus pyogenes [1]) [µg/mL]	MIC (Staphylococcus aureus [2]) [µg/mL]	MIC (Staphylococcus aureus [3]) [µg/mL]	MIC (Streptococcus pneumoniae [4]) [µg/mL]	MIC (Streptococcus pneumoniae [5]) [µg/mL]	MIC (Streptococcus pyogenes [6]) [µg/mL]	MIC (Streptococcus pneumoniae [7]) [µg/mL]
CC[C@H]1OC(=O)[C@H](C)[C@@H](O[C@H]2C[C@@](C)(OC)[C@@H](OC(=O)CCNCCCCNc3ccc4c(=O)c(C(=O)O)cn(C5CC5)c4c3)[C@H](C)O2)[C@H](C)[C@@H](O[C@@H]2O[C@H](C)C[C@H](N(C)C)[C@H]2O)[C@](C)(O)C[C@@H](C)CN(C)[C@H](C)[C@@H](O)[C@]1(C)O	8 (≈ 7.15 µM)	1 (≈ 0.894 µM)	8 (≈ 7.15 µM)	2 (≈ 1.79 µM)	4 (≈ 3.58 µM)	8 (≈ 7.15 µM)	4 (≈ 3.58 µM)	0.5 (≈ 0.447 µM)
CC[C@H]1OC(=O)[C@H](C)[C@@H](O[C@H]2C[C@@](C)(OC)[C@@H](OC(=O)CCN(C)CCNc3cc4c(=O)c(C(=O)OC)cn(C5CC5)c4cc3Cl)[C@H](C)O2)[C@H](C)[C@@H](O[C@@H]2O[C@H](C)C[C@H](N(C)C)[C@H]2O)[C@](C)(O)C[C@@H](C)CN(C)[C@H](C)[C@@H](O)[C@]1(C)O	8 (≈ 6.94 µM)	≤ 0.125	> 64	16 (≈ 13.9 µM)	0.5 (≈ 0.434 µM)	0.5 (≈ 0.434 µM)	1 (≈ 0.867 µM)	≤ 0.125
CC[C@H]1OC(=O)[C@H](C)[C@@H](O[C@H]2C[C@@](C)(OC)[C@@H](OC(=O)CCNCCNc3ccc4c(c3)c(=O)c(C(=O)O)cn4C3CC3)[C@H](C)O2)[C@H](C)[C@@H](O[C@@H]2O[C@H](C)C[C@H](N(C)C)[C@H]2O)[C@](C)(O)C[C@@H](C)CN(C)[C@H](C)[C@H]2OC(=O)O[C@@]21C	2 (≈ 1.79 µM)	0.25 (≈ 0.224 µM)	2 (≈ 1.79 µM)	1 (≈ 0.896 µM)	0.25 (≈ 0.224 µM)	0.25 (≈ 0.224 µM)	≤ 0.125	≤ 0.125
CC[C@H]1OC(=O)[C@H](C)[C@@H](O[C@H]2C[C@@](C)(OC)[C@@H](OC(=O)CCNCCCCNc3cc4c(cc3F)c(=O)c(C(=O)O)cn4C3CC3)[C@H](C)O2)[C@H](C)[C@@H](O[C@@H]2O[C@H](C)C[C@H](N(C)C)[C@H]2O)[C@](C)(O)C[C@@H](C)C(=O)[C@H](C)[C@@H](O)[C@]1(C)O	2 (≈ 1.78 µM)	≤ 0.125	> 64	2 (≈ 1.78 µM)	8 (≈ 7.13 µM)	2 (≈ 1.78 µM)	8 (≈ 7.13 µM)	≤ 0.125
CC[C@H]1OC(=O)[C@H](C)[C@@H](O[C@H]2C[C@@](C)(OC)[C@@H](OC(=O)CCNCCNc3ccc4c(c3)c(=O)c(C(=O)O)cn4C3CC3)[C@H](C)O2)[C@H](C)[C@@H](O[C@@H]2O[C@H](C)C[C@H](N(C)C)[C@H]2O)[C@](C)(O)C[C@@H](C)C(=O)[C@H](C)[C@@H](O)[C@]1(C)O	1 (≈ 0.93 µM)	≤ 0.125	4 (≈ 3.72 µM)	8 (≈ 7.44 µM)	≤ 0.125	≤ 0.125	≤ 0.125	≤ 0.125
CC[C@H]1OC(=O)[C@H](C)C(=O)[C@H](C)[C@@H](O[C@@H]2O[C@H](C)C[C@H](N(C)C)[C@H]2O)[C@](C)(OC)C[C@@H](C)C(=O)[C@H](C)[C@H]2N(CCCCn3cnc(-c4cccnc4)c3)C(=O)O[C@]12C [TELITHROMYCIN]	2 (≈ 2.46 µM)	0.5 (≈ 0.616 µM)	≤ 0.125	≤ 0.125	0.25 (≈ 0.308 µM)	0.25 (≈ 0.308 µM)	16 (≈ 19.7 µM)	0.25 (≈ 0.308 µM)
CC[C@H]1OC(=O)[C@H](C)[C@@H](O[C@H]2C[C@@](C)(OC)[C@@H](OC(=O)CCNCCNc3cc4c(=O)c(C(=O)OC)cn(C5CC5)c4cc3Cl)[C@H](C)O2)[C@H](C)[C@@H](O[C@@H]2O[C@H](C)C[C@H](N(C)C)[C@H]2O)[C@](C)(O)C[C@@H](C)CN(C)[C@H](C)[C@@H](O)[C@]1(C)O	8 (≈ 7.02 µM)	≤ 0.125	> 64	8 (≈ 7.02 µM)	≤ 0.125	≤ 0.125	≤ 0.125	≤ 0.125
CC[C@H]1OC(=O)[C@H](C)[C@@H](O[C@H]2C[C@@](C)(OC)[C@@H](OC(=O)CCN(C)CCNc3ccc4c(c3)c(=O)c(C(=O)O)cn4C3CC3)[C@H](C)O2)[C@H](C)[C@@H](O[C@@H]2O[C@H](C)C[C@H](N(C)C)[C@H]2O)[C@](C)(O)C[C@@H](C)CN(C)[C@H](C)[C@H]2OC(=O)O[C@@]21C	4 (≈ 3.54 µM)	≤ 0.125	8 (≈ 7.08 µM)	1 (≈ 0.885 µM)	1 (≈ 0.885 µM)	1 (≈ 0.885 µM)	0.5 (≈ 0.442 µM)	≤ 0.125
CC[C@H]1OC(=O)[C@H](C)[C@@H](O[C@H]2C[C@@](C)(OC)[C@@H](OC(=O)CCNCCNc3cc4c(=O)c(C(=O)O)cn(C5CC5)c4cc3Cl)[C@H](C)O2)[C@H](C)[C@@H](O[C@@H]2O[C@H](C)C[C@H](N(C)C)[C@H]2O)[C@](C)(O)C[C@@H](C)CN(C)[C@H](C)[C@H]2OC(=O)O[C@@]21C	2 (≈ 1.74 µM)	≤ 0.125	1 (≈ 0.869 µM)	0.5 (≈ 0.434 µM)	≤ 0.125	≤ 0.125	≤ 0.125	≤ 0.125
CC[C@H]1OC(=O)[C@H](C)[C@@H](O[C@H]2C[C@@](C)(OC)[C@@H](OC(=O)CCN(C)CCNc3cc4c(=O)c(C(=O)O)cn(C5CC5)c4cc3Cl)[C@H](C)O2)[C@H](C)[C@@H](O[C@@H]2O[C@H](C)C[C@H](N(C)C)[C@H]2O)[C@](C)(O)C[C@@H](C)CN(C)[C@H](C)[C@H]2OC(=O)O[C@@]21C	4 (≈ 3.43 µM)	≤ 0.125	2 (≈ 1.72 µM)	1 (≈ 0.858 µM)	1 (≈ 0.858 µM)	2 (≈ 1.72 µM)	1 (≈ 0.858 µM)	≤ 0.125
CC[C@H]1OC(=O)[C@H](C)[C@@H](O[C@H]2C[C@@](C)(OC)[C@@H](OC(=O)CCNCCNc3cc4c(=O)c(C(=O)OC)cn(C5CC5)c4cc3Cl)[C@H](C)O2)[C@H](C)[C@@H](O[C@@H]2O[C@H](C)C[C@H](N(C)C)[C@H]2O)[C@](C)(O)C[C@@H](C)C(=O)[C@H](C)[C@@H](O)[C@]1(C)O	2 (≈ 1.78 µM)	≤ 0.125	> 64	16 (≈ 14.2 µM)	≤ 0.125	≤ 0.125	0.125 (≈ 0.111 µM)	≤ 0.125
CC[C@H]1OC(=O)[C@H](C)[C@@H](O[C@H]2C[C@@](C)(OC)[C@@H](OC(=O)CCNCCNc3ccc4c(c3)c(=O)c(C(=O)O)cn4C3CC3)[C@H](C)O2)[C@H](C)[C@@H](O[C@@H]2O[C@H](C)C[C@H](N(C)C)[C@H]2O)[C@](C)(O)C[C@@H](C)CN(C)[C@H](C)[C@@H](O)[C@]1(C)O	4 (≈ 3.67 µM)	≤ 0.125	1 (≈ 0.917 µM)	1 (≈ 0.917 µM)	≤ 0.125	≤ 0.125	≤ 0.125	≤ 0.125
CC[C@H]1OC(=O)[C@H](C)[C@@H](O[C@H]2C[C@@](C)(OC)[C@@H](OC(=O)CCNCCNc3ccc4c(=O)c(C(=O)O)cn(C5CC5)c4c3)[C@H](C)O2)[C@H](C)[C@@H](O[C@@H]2O[C@H](C)C[C@H](N(C)C)[C@H]2O)[C@](C)(O)C[C@@H](C)NC(=O)[C@H](C)[C@@H](O)[C@]1(C)O	8 (≈ 7.34 µM)	≤ 0.125	64 (≈ 58.7 µM)	64 (≈ 58.7 µM)	32 (≈ 29.3 µM)	64 (≈ 58.7 µM)	32 (≈ 29.3 µM)	≤ 0.125
